One series has as its target T1, His-ATAD2 BD (Homo sapiens, UniProt Q6PL18).
T1 sequence (Q6PL18 981-1108): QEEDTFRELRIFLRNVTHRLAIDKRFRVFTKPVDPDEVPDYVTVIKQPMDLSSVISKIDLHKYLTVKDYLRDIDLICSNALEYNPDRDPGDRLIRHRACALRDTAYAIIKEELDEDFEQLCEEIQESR
Nature of the series: AlphaScreen binding competition assay, tetra-acetylated H4 peptide. The method in brief: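 Competition for binding of acetylated histone H4 N-terminal peptides to the ATAD2 bromodomain, titrated with increasing test compound. TR-FRET read-out for mono- and tetra-acetylated peptides; AlphaScreen read-out for the tetra-acetylated peptide. Normalized signals plotted against compound dose and fitted to a four-parameter logistic equation to obtain IC50.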
In general terms: Bead proximity is the source of the signal in Alpha formats.

The target of a further series is T2, ATAD2 (Homo sapiens, UniProt Q6PL18).
T2 sequence (Q6PL18 981-1108 limits assumed): T1 sequence (Q6PL18 981-1108)
Briefly: BROMOscan. The class given is binding.

The target of the next series is T3, GST-ATAD2 BD (Homo sapiens, UniProt Q6PL18).
T3 sequence (Q6PL18 981-1108): T1 sequence (Q6PL18 981-1108)
Briefly: Microscale thermophoresis. The class given is binding. Conditions: MST. A digest of the protocol: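 Fluorescence-labeled GST-ATAD2 incubated with vehicle or increasing test compound concentrations. Thermophoresis traces recorded in real time. Averaged steady-state MST signals plotted against dose and fitted to a 1:1 binding model to derive KD.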

The target of series [1] is T4, GFP-tagged full-length wild type ATAD2 in MCF7 cells (Homo sapiens, UniProt Q6PL18).
T4 sequence (Q6PL18 1-1390): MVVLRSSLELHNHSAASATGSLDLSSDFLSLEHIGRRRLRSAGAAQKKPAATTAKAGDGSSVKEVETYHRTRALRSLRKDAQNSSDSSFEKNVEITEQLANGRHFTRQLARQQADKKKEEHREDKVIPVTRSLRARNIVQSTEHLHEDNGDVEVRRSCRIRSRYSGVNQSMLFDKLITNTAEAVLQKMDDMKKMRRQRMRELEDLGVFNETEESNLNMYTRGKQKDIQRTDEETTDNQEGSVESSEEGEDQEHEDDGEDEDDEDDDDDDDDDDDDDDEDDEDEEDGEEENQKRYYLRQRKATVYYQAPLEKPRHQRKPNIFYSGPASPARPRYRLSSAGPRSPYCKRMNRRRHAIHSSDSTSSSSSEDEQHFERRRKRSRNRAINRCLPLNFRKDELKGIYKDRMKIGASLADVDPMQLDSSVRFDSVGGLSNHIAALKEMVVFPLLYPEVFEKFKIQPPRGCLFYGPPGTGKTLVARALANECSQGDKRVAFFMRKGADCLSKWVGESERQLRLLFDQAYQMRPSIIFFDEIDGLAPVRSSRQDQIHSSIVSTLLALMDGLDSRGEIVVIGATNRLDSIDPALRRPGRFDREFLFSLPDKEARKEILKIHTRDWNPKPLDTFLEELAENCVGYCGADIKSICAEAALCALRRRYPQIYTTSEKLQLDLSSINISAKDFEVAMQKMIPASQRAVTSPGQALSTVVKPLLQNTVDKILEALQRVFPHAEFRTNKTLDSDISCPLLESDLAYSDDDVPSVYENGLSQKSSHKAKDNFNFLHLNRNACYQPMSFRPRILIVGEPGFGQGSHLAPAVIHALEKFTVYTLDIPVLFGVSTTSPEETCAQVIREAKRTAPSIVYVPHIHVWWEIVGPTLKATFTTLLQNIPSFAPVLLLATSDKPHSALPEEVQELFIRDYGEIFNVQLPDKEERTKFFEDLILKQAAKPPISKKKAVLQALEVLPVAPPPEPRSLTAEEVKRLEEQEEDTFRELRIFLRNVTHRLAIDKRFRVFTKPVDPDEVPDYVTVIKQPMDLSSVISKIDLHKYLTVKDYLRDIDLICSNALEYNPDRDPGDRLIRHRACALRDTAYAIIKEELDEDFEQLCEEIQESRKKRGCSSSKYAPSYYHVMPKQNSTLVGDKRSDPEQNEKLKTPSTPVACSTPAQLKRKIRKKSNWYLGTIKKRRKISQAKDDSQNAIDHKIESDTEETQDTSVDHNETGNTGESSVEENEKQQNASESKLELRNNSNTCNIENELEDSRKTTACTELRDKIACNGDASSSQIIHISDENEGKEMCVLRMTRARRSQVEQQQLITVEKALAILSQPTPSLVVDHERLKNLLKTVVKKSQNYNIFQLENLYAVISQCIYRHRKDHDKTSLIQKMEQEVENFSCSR
Briefly: Fluorescence recovery after photobleaching. The class given is cell-based. The method in brief: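 MCF7 cells transfected with GFP-tagged full-length wild-type ATAD2; BD-mutant and ATPase-mutant constructs run as comparators. Cells treated with 1 μM test compound for 1 h, then a defined area photobleached. Half fluorescence recovery time measured in the bleached area from at least 15 cells per group, reported as mean with standard error of the mean.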

A further series in a line: Permeability. Format: in vitro ADME. Conditions: Caco-2 assay. Background: Passage across Caco-2 layers is used to estimate intestinal permeability.
The subject of series [2] is HMEC nontransformed mammary epithelial cells. Briefly: Growth inhibition of nontransformed cells. Conditions: HMEC vs MCF7 and MDA-MB-231. Format: cell-based.
Another series concerns the target T5, tag-free ATAD2 (Homo sapiens, UniProt Q6PL18).
T5 sequence (Q6PL18 981-1108): T1 sequence (Q6PL18 981-1108)
Nature of the series: Native mass spectrometry. Format: binding. Conditions: 10 μM ATAD2 BD, 5 μM compound.

In series [3] the test system is other members of the BD family. Nature of the series: TSA bromodomain selectivity panel. Format: binding. Conditions: 10 μM. A digest of the protocol: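 Thermal shift assay across the bromodomain family. Melting curves of each bromodomain were acquired with 10 μM test compound or with vehicle. Compound effects were taken from the melting-curve comparison and mapped onto the bromodomain phylogenetic tree.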

For another series, the system named is panel of 354 kinases. Briefly: Kinase panel overall. Format: biochemical, human.
The target in series [4] is T6, FLAG tagged ATAD2 (342 - 1390) (Homo sapiens, UniProt Q6PL18).
T6 sequence (Q6PL18 342-1390): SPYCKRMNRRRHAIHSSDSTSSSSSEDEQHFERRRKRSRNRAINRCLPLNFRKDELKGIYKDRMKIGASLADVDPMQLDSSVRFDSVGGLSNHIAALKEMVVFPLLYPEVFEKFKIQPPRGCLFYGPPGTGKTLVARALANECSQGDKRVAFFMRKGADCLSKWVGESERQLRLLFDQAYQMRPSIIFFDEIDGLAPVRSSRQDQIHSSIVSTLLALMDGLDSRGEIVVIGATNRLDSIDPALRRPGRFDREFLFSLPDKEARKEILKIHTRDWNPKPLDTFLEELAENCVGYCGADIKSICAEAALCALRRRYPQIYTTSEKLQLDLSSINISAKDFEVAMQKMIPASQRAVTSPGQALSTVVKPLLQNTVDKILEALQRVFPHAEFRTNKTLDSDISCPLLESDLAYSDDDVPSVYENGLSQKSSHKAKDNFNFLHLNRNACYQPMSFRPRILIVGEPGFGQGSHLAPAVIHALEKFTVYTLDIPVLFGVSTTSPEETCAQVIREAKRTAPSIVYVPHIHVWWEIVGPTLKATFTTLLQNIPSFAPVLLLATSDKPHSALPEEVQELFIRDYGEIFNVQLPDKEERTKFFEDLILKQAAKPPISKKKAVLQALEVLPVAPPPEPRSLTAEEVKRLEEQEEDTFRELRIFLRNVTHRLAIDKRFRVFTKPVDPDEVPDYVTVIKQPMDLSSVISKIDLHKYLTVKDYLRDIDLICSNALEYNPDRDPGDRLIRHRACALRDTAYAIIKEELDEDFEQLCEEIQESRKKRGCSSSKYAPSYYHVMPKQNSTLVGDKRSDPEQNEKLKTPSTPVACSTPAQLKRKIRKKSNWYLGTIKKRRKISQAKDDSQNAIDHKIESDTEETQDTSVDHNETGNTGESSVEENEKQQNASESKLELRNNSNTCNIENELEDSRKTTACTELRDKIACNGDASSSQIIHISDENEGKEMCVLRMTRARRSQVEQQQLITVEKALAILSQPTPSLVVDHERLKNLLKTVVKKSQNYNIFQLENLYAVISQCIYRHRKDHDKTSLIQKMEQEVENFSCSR
Briefly: AlphaScreen, ATAD2 construct including the ATPase domain. The class given is binding. Conditions: larger ATAD2 construct including the ATPase domain. The method in brief:
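Binding competition between ATAD2 and an acetylated histone H4 peptide, read by AlphaScreen over increasing test compound concentrations. Signals were normalized, plotted against dose and fitted to a four-parameter logistic equation to give potency.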

Series [5] relates to ATAD2 target genes in MCF7 cells. Nature of the series: Gene expression study with quantitative PCR. Conditions: MCF7, 24 h, up to 6.67 µM. The class given is cell-based.
Another series addresses T7, untagged ATAD2 BD (Homo sapiens, UniProt Q6PL18).
T7 sequence (Q6PL18 981-1108): T1 sequence (Q6PL18 981-1108)
Nature of the series: Size exclusion chromatography. Format: binding. Conditions: molar ratio 1:1.

The structures appear in SMILES notation.

One may read the IC50 as the midpoint of a concentration-inhibition curve. What is called Kd is the constant that tells how readily two partners part at equilibrium. High values mean a looser complex, low ones a tighter complex. The compound `COc1cc(Cl)c(C(=O)N[C@@H](CN[C@H]2CC[C@@H](N)CC2)Cc2ccc(C#N)cc2)cc1-c1ccc(CN[C@H](C)c2ccc(C)cc2)o1` [BAY-850] displayed an IC50 on His-ATAD2 BD of 157 nM. The Kd is 115 nM on ATAD2 and 85 nM at GST-ATAD2 BD. In addition, in series [1] (FRAP, MCF7), the “concentration of maximal on-target cellular activity” value came to 1 µM. Moreover, the “Recovery t1/2” value in series [1] (MCF7 cells, 1 μM for 1 h, mean ± SEM) amounted to 6.3 ± 1.2 s. Moreover, the “permeability” value in “Permeability” is reported as “moderate permeability”. Besides, the “growth inhibition of nontransformed vs cancer cells” value in [2] is “similarly active on the nontransformed and cancer cells”. On tag-free ATAD2, the “binding to ATAD2 by native MS” value was “one BAY-850 molecule binds to an ATAD2 dimer”. Besides, the “effect on thermal stability of other BD family members” value in series [3] is “not observed for other members of the BD family”. The “inhibitory activity in kinase panel” value with panel of 354 kinases is listed as “no inhibitory activity”. In addition, the “inhibition of tetra-acetylated H4 peptide binding” value in [4] was “inhibited tetra-acetylated H4 peptide binding”. The “expression of ATAD2 target genes” value in series [5] is given as “did not affect the expression”. In addition, the “ATAD2 dimerisation in SEC elution profile” value at untagged ATAD2 BD is “compound-induced shift from the ATAD2-monomer to ATAD2-dimer form”.

These data come from paper PMC6218015 (ACS Chemical Biology, 2017).
